Test results as given in ChEMBL document CHEMBL3244108, “Potential antitumor agents. Some sulfur-substituted derivatives of alpha- and beta-2'-deoxythioguanosine” (J Med Chem, 1977).
pEC50: −log10 of the molar value.

What was measured:
L1210 [1] = assay: Inhibition of RNA synthesis in mouse L1210 cells assessed as inhibition of tritiated uridine incorporation into nucleic acids; format: functional; conditions: read-out: ED50 (the source's name)
How it was run: (§1)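 Cultured L1210 cells were labeled with tritiated thymidine (DNA) or tritiated uridine (RNA), and label incorporation into the isolated nucleic acids was measured. The ED50 is the drug concentration that inhibits this incorporation by 50%. Other details are referenced to earlier work.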

L1210 [2] = assay: Antitumor activity in mouse L1210 cells allografted in mouse assessed as increase in survival time at optimal dose administered qd on days 1 to 5 of challenge relative to control; format: functional
How it was run: (§2)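 Mouse leukemia survival test run under standard National Cancer Institute protocols. T/C = (treated-animal average survival time / control-animal average survival time) × 100%. Optimum dose is expressed as mg/kg/dose. T/C data were duplicated in separate experiments except where a footnote states that confirmation was not run.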

L1210 [3] = assay: Inhibition of DNA synthesis in mouse L1210 cells assessed as inhibition of tritiated thymidine incorporation into nucleic acids; format: functional; conditions: read-out: ED50 (the source's name); how it was run: as §1
P388 = assay: Antitumor activity in mouse P388 cells allografted in mouse assessed as increase in survival time at optimal dose administered qd on days 1 to 9 of challenge relative to control; format: functional; how it was run: as §2
Mus musculus = organism: Mus musculus; assay: Acute toxicity in mouse; format: organism-based; conditions: in vivo
L1210 [4] = assay: Antitumor activity in mouse L1210 cells allografted in mouse assessed as increase in survival time at optimal dose administered qd on days 1 to 16 of challenge relative to control; format: functional; how it was run: as §2
L1210 [5] = assay: Antitumor activity in mouse L1210 cells allografted in mouse assessed as increase in survival time at 400 mg/kg administered as single dose relative to control; format: functional; how it was run: as §2
L1210 [6] = assay: Antitumor activity in mouse L1210 cells allografted in mouse assessed as increase in survival time at optimal dose administered as single dose relative to control; format: functional; how it was run: as §2
L1210 [7] = assay: Antitumor activity in mouse L1210 cells allografted in mouse assessed as increase in survival time at optimal dose administered qd on days 1 to 9 of challenge relative to control; format: functional; how it was run: as §2

Row | Structure (SMILES) | pEC50 (L1210 [1]) | T/C (L1210 [2]) [%] | pEC50 (L1210 [3]) | T/C (P388) [%] | Activity (Mus musculus) | T/C (L1210 [4]) [%] | T/C (L1210 [5]) [%] | T/C (L1210 [6]) [%] | T/C (L1210 [7]) [%]
1 | Cn1cnc([N+](=O)[O-])c1Sc1nc(N)nc2c1ncn2[C@H]1C[C@H](O)[C@@H](CO)O1 | 4.96 | 173 | 4.60 | 161 | Non-toxic | – | – | – | –
2 | CSc1nc(N)nc2c1ncn2[C@H]1C[C@H](O)[C@@H](CO)O1 | 4.62 | 128 | 4.57 | – | Non-toxic | – | – | – | –
3 | Nc1nc2c(ncn2[C@@H]2C[C@H](O)[C@@H](CO)O2)c(=S)[nH]1 | < 4.00 | 161 | < 4.00 | 168 | – | 174 | – | – | –
4 | Nc1nc(SCc2ccccc2)c2ncn([C@H]3C[C@H](O)[C@@H](CO)O3)c2n1 | – | – | – | – | Non-toxic | – | 157 | 172 | –
5 | Nc1nc(SCc2ccccc2)c2ncn([C@@H]3C[C@H](O)[C@@H](CO)O3)c2n1 | – | 144 | – | – | Non-toxic | – | – | – | –
6 | CSc1nc(N)nc2c1ncn2[C@@H]1C[C@H](O)[C@@H](CO)O1 | < 4.00 | <125 | < 4.00 | <125 | Non-toxic | – | – | – | –
7 | C=CCSc1nc(N)nc2c1ncn2[C@H]1C[C@H](O)[C@@H](CO)O1 | 5.52 | 179 | 5.26 | 181 | Non-toxic | – | – | – | –
8 | C=CCSc1nc(N)nc2c1ncn2[C@@H]1C[C@H](O)[C@@H](CO)O1 | < 4.00 | <125 | < 4.00 | <125 | Non-toxic | – | – | – | –
9 | Cc1cccc(CSc2nc(N)nc3c2ncn3[C@H]2C[C@H](O)[C@@H](CO)O2)n1 | 4.51 | 153 | 4.19 | <125 | Non-toxic | – | – | – | –
10 | Cc1cccc(CSc2nc(N)nc3c2ncn3[C@@H]2C[C@H](O)[C@@H](CO)O2)n1 | 4.14 | <125 | 4.10 | <125 | Non-toxic | – | – | – | –
11 | Cn1cnc([N+](=O)[O-])c1Sc1nc(N)nc2c1ncn2[C@@H]1C[C@H](O)[C@@H](CO)O1 | < 4.00 | 137 | < 4.00 | <125 | Non-toxic | – | – | – | –
12 | CC(=O)OC[C@H]1O[C@@H](n2cnc3c(=S)[nH]c(N)nc32)C[C@@H]1OC(C)=O | – | 156 | – | 174 | – | – | – | – | –
13 | CC(=O)OC[C@H]1O[C@H](n2cnc3c(=S)[nH]c(N)nc32)C[C@@H]1OC(C)=O | – | <125 | – | – | – | – | – | – | –
14 | CSc1nc(NC(C)=O)nc2c1ncn2[C@H]1C[C@H](O)[C@@H](CO)O1 | – | <125 | – | – | Non-toxic | – | – | – | –
15 | Nc1nc2c(ncn2[C@H]2C[C@H](O)[C@@H](CO)O2)c(=S)[nH]1 [ATEGANOSINE] | 4.30 | 219 | < 4.00 | 138 | – | – | – | – | 208
